This is an account of results in paper PMC3457786 (Journal of chromatography. B, Analytical technologies in …, 2012).

Entries after “also recorded” stand apart in the source; their conditions may differ. Read-outs that look alike come from different tables or passages of the source.

Data set [1] relates to Caco-2 monolayers. As to the kind of experiment: Drug transport. In kind it is in vitro ADME, human. The settings on record: for Papp (× 10^−5) (cm/s) AP-to-BL / Papp (× 10^−5) (cm/s) BL-to-AP: 37°C, 30-120 min, mean ± SD (n=3).
The nature of data set [2]: Stability and isomer conversion of chelator solutions by HPLC. The settings on record: resolved by HPLC. In kind it is physicochemical. The method in brief: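 Solutions diluted in HBSS from 100 mM DMSO stocks, sonicated and warmed to 37°C. Stored at 4°C for one week with freeze-thaw, or 4 h at room temperature or 40°C. 50 µM solutions with a 10 µM thiosemicarbazone internal standard injected fresh and after 24 h at 4°C. Reversed-phase F5 column, 40°C, 1 mL/min, 2 mM ammonium acetate/10 mM EDTA–acetonitrile 50:50, pH 5.8, UV 318 nm.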

Data set [3] relates to Caco-2 cells. As to the kind of experiment: Cytotoxicity assay. The settings on record: concentrations up to 500 µM, 24 h. In kind it is cell-based.
Data set [4] has as its system HIV-1. The settings on record: ref [14], cited from earlier work.
Data set [5] has as its system labile iron pool (LIP) in THP-1 cells. As to the kind of experiment: Calcein-based iron chelation assay. In kind it is cell-based, human. The settings on record: iron-loaded THP-1 cells, 10 µM chelator, SIH as positive control. The method in brief: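 THP-1 cells were loaded with ferric sulfate at 25 µM for 1 h (figure legend: iron(II) sulfate at 10 µM for 3 h, 37°C). They then took calcein-AM at 0.2 µM for 10 min at 37°C, were washed and resuspended in PBS. Chelator (10 µM) or SIH (30 µM) was added. Fluorescence (ex 465/em 510 nm) was read immediately in repeated 2-min cycles at 37°C, expressed as (F−Fi)/Fi, with Fi = fluorescence at time 0.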

Data set [6] has as its system lung cancer xenografts. The settings on record: mice, oral route; ref (35); cited from earlier work.
Data set [7] is described as follows: Cytotoxicity assay. In kind it is cell-based. The settings on record: human.
The conditions of data set [8]: ref [30]; cited from earlier work.
Data set [9] concerns Caco-2 cells. The settings on record: Caco-2 cells in vitro; ref [34]; cited from earlier work.
The test system of data set [10] is Caco-2 monolayers. As to the kind of experiment: Lucifer yellow. In kind it is in vitro ADME, human. The settings on record: either direction, at the ends of the experiments.
Where [11] appears, read: 100 µM chelator, Caco-2 monolayers.
The mark [12] stands for this setting: 300 µM chelator, Caco-2 monolayers.

Take `C=CCNC(=S)NN=C(c1ccccc1)c1ccccn1` [Bp4aT, 2-benzoylpyridine 4-allyl-3-thiosemicarbazone]: the “Rnet, ratio of Papp (BL-to-AP) to Papp (AP-to-BL)” value in data set [1] (100 µM chelator) is 0.77; in data set [1] (300 µM chelator), 0.92. The “Papp (× 10^−5) (cm/s) AP-to-BL” value is recorded as 1.670 ± 0.016 × 10^−5 cm/s in data set [1] (setting [11]) and 2.756 ± 0.261 × 10^−5 cm/s in data set [1] (setting [12]). The figures for the “Papp (× 10^−5) (cm/s) BL-to-AP” value in data set [1] (setting [11]) and in data set [1] (setting [12]) were 1.292 ± 0.282 × 10^−5 cm/s and 2.534 ± 0.454 × 10^−5 cm/s, respectively. The “Transport of Bp4aT faster than that of Bp4eT” value in data set [1] (relative to Bp4eT, Caco-2 monolayers) is reported as “approximately 1.5 fold”. Besides, the “E/Z isomer formation in aqueous solution” value in data set [2] is “formed inter-convertible Z and E isomers”. The “Effect on Caco-2 cell growth / cytotoxicity” value in [3] was “little effect; also recorded: no apparent cytotoxicity”. Further, in data set [4] ([15]), the “IC50, inhibition of HIV-1 replication” value is reported as “nanomolar concentrations”. In data set [5], the “Intracellular iron chelation (calcein de-quenching)” value is “slightly more effective intracellular iron chelators than SIH; also recorded: greater chelation efficacy than Bp4eT”.
Turning to `CCNC(=S)NN=C(c1ccccc1)c1ccccn1` [Bp4eT, 2-benzoylpyridine 4-ethyl-3-thiosemicarbazone], the results for the “Rnet, ratio of Papp (BL-to-AP) to Papp (AP-to-BL)” value in data set [1] (100 µM chelator) and in data set [1] (300 µM chelator) were 1.10 and 0.89, respectively. The “Papp (× 10^−5) (cm/s) AP-to-BL” value is on record as 0.809 ± 0.119 × 10^−5 cm/s in data set [1] (setting [11]) and 1.819 ± 0.302 × 10^−5 cm/s in data set [1] (setting [12]). In addition, the figures for the “Papp (× 10^−5) (cm/s) BL-to-AP” value in data set [1] (setting [11]) and in data set [1] (setting [12]) were 0.889 ± 0.196 × 10^−5 cm/s and 1.627 ± 0.107 × 10^−5 cm/s, respectively. The “E/Z isomer formation in aqueous solution” value in data set [2] is “formed inter-convertible Z and E isomers”. Also, in data set [4] ([15]), the “IC50, inhibition of HIV-1 replication” value is “nanomolar concentrations”. Also, the “Intracellular iron chelation (calcein de-quenching)” value in [5] is “slightly more effective intracellular iron chelators than SIH”.
With `CN(C)C(=S)NN=C(c1ccccc1)c1ccccn1` [Bp44mT, 2-benzoylpyridine-4,4-dimethyl-3-thiosemicarbazone], the “Efficacy against lung cancer xenografts” value in [6] is listed as “marked efficacy”.
In general, viability refers to the share of living cells, or the viability signal relative to a control. On to `NC(=S)NN=C(c1ccccc1)c1ccccn1` [BpT, 2-benzoylpyridine thiosemicarbazone], for which the viability at 24 h, 500 µM in [7] was ~70%.
`CC(=O)N(O)CCCCCNC(=O)CCC(=O)N(O)CCCCCNC(=O)CCC(=O)N(O)CCCCCN` [DFO, desferrioxamine]: in data set [8], the “Absorption through the gastrointestinal tract” value is listed as “very poor absorption”.
Take `O=C(O)c1ccc(-n2nc(-c3ccccc3O)nc2-c2ccccc2O)cc1` [ICL670, 4-[3,5-bis-(hydroxyphenyl)-1,2,4-triazol-1-yl]-benzoic acid, reference compound]: the Papp value in data set [9] is 1.66 ± 0.13 × 10^−5 cm/s. Besides, the “IC50, inhibition of HIV-1 replication” value is “high micromolar concentrations” in [4] ([15]) and “high micromolar range” in [4].
For lucifer yellow [LY], the “LY recovered from the receiver chambers” value in data set [10] is recorded as “Less than 2%”.
